Assay results from ChEMBL document CHEMBL3286310, “Synthesis and biological evaluation of novel N-aryl maleimide derivatives clubbed with α-hydroxyphosphonates” (2014).
Values after ≈ are worked out from the molar mass of the structure shown.

Experiments:
Type in all cases: functional
[1] = tested on: Candida tropicalis; test: Antimicrobial activity against Candida tropicalis MTCC 184 after 24 hrs by NCCLS M7-A5 method; details: MTCC 184, 24 h
Outline: (§1)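 MIC by agar dilution on Mueller-Hinton agar plates, following NCCLS M7-A5. MIC was taken as the lowest concentration with no visible growth after 24 h incubation at 37 °C.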

[2] = tested on: Bacillus subtilis; test: Antimicrobial activity against Bacillus subtilis NCIM 2250 at 100 ug/disc after 24 hrs by agar cup plate method; details: NCIM 2250, 24 h, read-out: DIZ
Outline: (§2)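 Agar cup plate diffusion with bacterial inocula reseeded in Mueller-Hinton broth for 24 h at 37 °C. Compounds diluted in DMF, with DMF alone as control and streptomycin as standard. Inhibition-zone diameter read by caliper, each zone measured three times and averaged.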

[3] = tested on: Aspergillus clavatus; test: Antimicrobial activity against Aspergillus clavatus MTCC 1323 at 100 ug/disc after 48 hrs by agar cup plate method; details: MTCC 1323, 48 h, read-out: DIZ
Outline: (§3)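 Agar cup plate diffusion with fungal inocula reseeded in Czapek Dox broth for 48 h at 25 °C. Compounds diluted in DMF, with DMF alone as control and griseofulvin as standard. Inhibition-zone diameter read by caliper, each zone measured three times and averaged.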

[4] = tested on: Bacillus subtilis; test: Antimicrobial activity against Bacillus subtilis NCIM 2250 after 24 hrs by NCCLS M7-A5 method; details: NCIM 2250, 24 h; outline: as §1
[5] = tested on: Escherichia coli; test: Antimicrobial activity against Escherichia coli ATCC 25922 at 100 ug/disc after 24 hrs by agar cup plate method; details: ATCC 25922, 24 h, read-out: DIZ; outline: as §2
[6] = tested on: Aspergillus clavatus; test: Antimicrobial activity against Aspergillus clavatus MTCC 1323 after 24 hrs by NCCLS M7-A5 method; details: MTCC 1323, 24 h; outline: as §1
[7] = tested on: Escherichia coli; test: Antimicrobial activity against Escherichia coli ATCC 25922 after 24 hrs by NCCLS M7-A5 method; details: ATCC 25922, 24 h; outline: as §1
[8] = tested on: Candida tropicalis; test: Antimicrobial activity against Candida tropicalis MTCC 184 at 100 ug/disc after 48 hrs by agar cup plate method; details: MTCC 184, 48 h, read-out: DIZ; outline: as §3
[9] = tested on: Aspergillus niger; test: Antimicrobial activity against Aspergillus niger MCIM 545 at 100 ug/disc after 48 hrs by agar cup plate method; details: MCIM 545, 48 h, read-out: DIZ; outline: as §3
[10] = tested on: Candida albicans; test: Antimicrobial activity against Candida albicans MTCC 277 after 24 hrs by NCCLS M7-A5 method; details: MTCC 277, 24 h; outline: as §1
[11] = tested on: Candida albicans; test: Antimicrobial activity against Candida albicans MTCC 277 at 100 ug/disc after 48 hrs by agar cup plate method; details: MTCC 277, 48 h, read-out: DIZ; outline: as §3
[12] = tested on: Aspergillus niger; test: Antimicrobial activity against Aspergillus niger MCIM 545 after 24 hrs by NCCLS M7-A5 method; details: MCIM 545, 24 h; outline: as §1

Row | Structure (SMILES) | MIC [1] | zone of inhibition at 100 µg/disc [2] | zone of inhibition at 100 µg/disc [3] | MIC [4] | zone of inhibition at 100 µg/disc [5] | MIC [6] | MIC [7] | zone of inhibition at 100 µg/disc [8] | zone of inhibition at 100 µg/disc [9] | MIC [10] | zone of inhibition at 100 µg/disc [11] | MIC [12]
1 | CCOP(=O)(OCC)C(O)C1=C(N(C)C)C(=O)N(c2ccccc2)C1=O (stereo unspecified) | 20 µg/mL (≈ 52.3 µM) | 13.4 mm | 16.3 mm | 25 µg/mL (≈ 65.4 µM) | 13.2 mm | 20 µg/mL (≈ 52.3 µM) | 20 µg/mL (≈ 52.3 µM) | 16.1 mm | – | – | – | –
2 | CCOP(=O)(OCC)C(O)C1=C(N(C)C)C(=O)N(c2ccc(Br)cc2)C1=O (stereo unspecified) | 15 µg/mL (≈ 32.5 µM) | 15.1 mm | 16.4 mm | 20 µg/mL (≈ 43.4 µM) | 13.1 mm | 20 µg/mL (≈ 43.4 µM) | 25 µg/mL (≈ 54.2 µM) | 16.8 mm | 15.5 mm | 25 µg/mL (≈ 54.2 µM) | 13.8 mm | 20 µg/mL (≈ 43.4 µM)
3 | CCOP(=O)(OCC)C(O)C1=C(N(C)C)C(=O)N(c2ccc(F)cc2)C1=O (stereo unspecified) | 15 µg/mL (≈ 37.5 µM) | 15.6 mm | 17.3 mm | 10 µg/mL (≈ 25 µM) | 15.8 mm | 10 µg/mL (≈ 25 µM) | 10 µg/mL (≈ 25 µM) | 16.7 mm | 16.4 mm | 15 µg/mL (≈ 37.5 µM) | 16.5 mm | 15 µg/mL (≈ 37.5 µM)
4 | CCOP(=O)(OCC)C(O)C1=C(N(C)C)C(=O)N(c2cccc(C(F)(F)F)c2)C1=O (stereo unspecified) | 10 µg/mL (≈ 22.2 µM) | 15.4 mm | 17.4 mm | 15 µg/mL (≈ 33.3 µM) | 15.7 mm | 10 µg/mL (≈ 22.2 µM) | 10 µg/mL (≈ 22.2 µM) | 17.2 mm | 16.6 mm | 20 µg/mL (≈ 44.4 µM) | 15.2 mm | 15 µg/mL (≈ 33.3 µM)
5 | CCOP(=O)(OCC)C(O)C1=C(N(C)C)C(=O)N(c2ccc(Cl)cc2)C1=O (stereo unspecified) | 25 µg/mL (≈ 60 µM) | – | – | – | 13.4 mm | – | 25 µg/mL (≈ 60 µM) | 15.9 mm | 15.8 mm | – | – | 20 µg/mL (≈ 48 µM)
6 | CCOP(=O)(OCC)C(O)C1=C(N(C)C)C(=O)N(c2cccc(Cl)c2)C1=O (stereo unspecified) | 10 µg/mL (≈ 24 µM) | 15.8 mm | 16.2 mm | 10 µg/mL (≈ 24 µM) | 13.5 mm | 20 µg/mL (≈ 48 µM) | 20 µg/mL (≈ 48 µM) | 17.1 mm | 13.6 mm | 10 µg/mL (≈ 24 µM) | 16.6 mm | 25 µg/mL (≈ 60 µM)
7 | CCOP(=O)(OCC)C(O)C1=C(N(C)C)C(=O)N(c2ccccc2Cl)C1=O (stereo unspecified) | 20 µg/mL (≈ 48 µM) | 13.6 mm | 16.8 mm | 20 µg/mL (≈ 48 µM) | 15.4 mm | 15 µg/mL (≈ 36 µM) | 15 µg/mL (≈ 36 µM) | 16.2 mm | 16.6 mm | 20 µg/mL (≈ 48 µM) | 15.1 mm | 15 µg/mL (≈ 36 µM)
8 | COC1=CC(=O)C[C@@H](C)[C@]12Oc1c(Cl)c(OC)cc(OC)c1C2=O [GRISEOFULVIN] | 5 µg/mL (≈ 14.2 µM) | – | 17.6 mm | – | – | 5 µg/mL (≈ 14.2 µM) | – | 17.3 mm | 16.9 mm | 5 µg/mL (≈ 14.2 µM) | 16.8 mm | 5 µg/mL (≈ 14.2 µM)
9 | CN[C@@H]1[C@H](O[C@H]2[C@H](O[C@H]3[C@H](O)[C@@H](O)[C@H](N=C(N)N)[C@@H](O)[C@@H]3N=C(N)N)O[C@@H](C)[C@]2(O)C=O)O[C@@H](CO)[C@H](O)[C@H]1O [STREPTOMYCIN] | – | 16.2 mm | – | 5 µg/mL (≈ 8.6 µM) | 16.4 mm | – | 5 µg/mL (≈ 8.6 µM) | – | – | – | – | –
